Experimental data from publication PMC4574835 (British Journal of Clinical Pharmacology, 2015).

Columns and labels:
[1] = Population PK model; format: in vivo, human
[2] = Individual predicted steady-state PK parameters; format: in vivo, human; settings: for Tmax / AUC / Cmax: human, plasma, oral; for AUC: AUC(0-τ); for AUC / Cmax / Cτ: steady state
Procedure, shortened: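 Individual parameters were empirical Bayes estimates from the final population model, using each subject's actual dose after repeat dosing. AUC(0-τ) was Dose/([CL/F_i]/F). Cmax, tmax and Cτ came from simulated steady-state concentration–time profiles using individual parameters, assuming no inter-occasion variability and zero residual variability. Summary statistics were computed.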

[3] = Exploratory PK-PD relationship, safety endpoints; format: in vivo, human; settings: AUC(0-τ), Cmax and Cτ; except serum creatinine and CRCL
Procedure, shortened: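 This was an exploratory graphical analysis in phase 2b/3 treatment-naive patients. Individual predicted steady-state Cτ, Cmax and AUC(0-τ) came from the final population model, using actual doses and assuming no inter-occasion variability. They were plotted against change from baseline in serum creatinine, creatinine clearance, urine albumin:creatinine ratio, ALT and total bilirubin, both as maximal change over 48 weeks and as change at week 48.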

[4] = system: organic cation transporter, OCT2; settings: cited from earlier work
[5] = system: viral strains harboring major integrase resistance mutations selected for by raltegravir and elvitegravir; settings: in vitro; mutations selected for by RAL and EVG; cited from earlier work
[6] = NONMEM point estimate, inter-individual variability
[7] = NONMEM point estimate, listed as DTG
[8] = 10 mg, ING111521, 10 mg once daily, geometric mean (95% CI)
[9] = 10 mg, SPRING-1, 10 mg once daily, geometric mean (95% CI)
[10] = 50 mg, ING111521, 50 mg once daily, geometric mean (95% CI)
[11] = 50 mg, SPRING-2, 50 mg once daily, geometric mean (95% CI)

## C[C@@H]1CCO[C@H]2Cn3cc(C(=O)NCc4ccc(F)cc4F)c(=O)c(O)c3C(=O)N12 [dolutegravir, Dolutegravir]
[1]; NONMEM point estimate
  ALAG (absorption lag-time): 0.263 h
  ka (absorption rate constant): 2.24 h^–1
[1]; NONMEM point estimate, factor on F for 10 mg dose
  F ∼ 10 mg: 1.24
[1]; NONMEM point estimate, factor on F for females
  F ∼ GENDER: 1.21
[1]; [6]
  ω^2V (variance of random effect of V/F): 0.0188
  ω^2ka (variance of random effect of ka): 0.224
[1]; [7]
  ALAG (absorption lag-time): 0.263 (0.0942, 0.432) h
  ka (absorption rate constant): 2.24 (1.56, 2.92) h^–1
[1]; NONMEM point estimate, power coefficient (WT/70)
  V/F ∼ WT: 0.768
[1]; NONMEM point estimate, residual variability
  σ^2prop (proportional residual error): 0.0704
[1]; age 18–68 years
  CL/F range over age in analysis population: 0.772–0.998 l h^–1
[1]; bootstrap median, 1000 runs
  ALAG: 0.262 h
  CL/F: 0.901 l h^–1
  F ∼ 10 mg: 1.24
  F ∼ GENDER: 1.21
  V/F: 17.4 L
  V/F ∼ WT: 0.774
  ka: 2.21 h^–1
  σ^2prop: 0.0698
  ω^2CL: 0.0539
  ω^2V: 0.0182
  ω^2ka: 0.217
[1]; compared with SPRING-1 and SPRING-2
  Increase in CL/F for study ING111521: 35%
[1]; compared with males, mean
  Oral bioavailability (F) higher in female subjects: 21%
[1]; human, plasma, oral
  Vd/F: 17.4 L
[1]; vs non-current smokers, mean
  Apparent clearance higher in current smokers: 16%
[1]; weight 39–135 kg
  CL/F range over weights in analysis population: 0.697–1.20 l h^–1
  V/F range over weights in analysis population: 11.1 to 28.8 L
[2]
  Tmax: ~2 h
[2]; 10 mg
  Tmax: 1.66 h
[2]; [8]
  AUC: 9.33 µg·h/mL
  Cmax: 0.691 µg/mL
[2]; [9]
  AUC: 14.3 µg·h/mL
  Cmax: 0.957 µg/mL
[2]; 50 mg
  Tmax: 1.94 h
[2]; [10]
  AUC: 41.3 µg·h/mL
  Cmax: 2.94 µg/mL
[2]; 50 mg, SPRING-1, 50 mg once daily, geometric mean (95% CI)
  AUC: 53.8 µg·h/mL
[2]; [11]
  AUC: 53.6 µg·h/mL
  Cmax: 3.69 µg/mL
[2]; 50 mg once daily, three studies pooled (n = 449), geometric mean
  Cτ: 1.11 µg ml^–1
[2]; ING111521, 10 mg once daily, geometric mean (95% CI)
  Cτ: 0.168 (0.136, 0.208) µg ml^–1
[2]; ING111521, 50 mg once daily, geometric mean (95% CI)
  Cτ: 0.785 (0.689, 0.895) µg ml^–1
[2]; SPRING-1, 10 mg once daily, geometric mean (95% CI)
  Cτ: 0.311 (0.281, 0.345) µg ml^–1
[2]; SPRING-1, 25 mg once daily, geometric mean (95% CI)
  Cτ: 0.530 (0.462, 0.609) µg ml^–1
[2]; SPRING-1, 50 mg once daily, geometric mean (95% CI)
  Cτ: 1.17 (1.04, 1.33) µg ml^–1
[2]; SPRING-2, 50 mg once daily, geometric mean (95% CI)
  Cτ: 1.10 (1.05, 1.15) µg ml^–1
[3]
  Relationship between DTG exposure and the safety endpoints: No relationship
[4]
  Inhibition of OCT2: known to inhibit
[5]
  Activity against viral strains harboring major integrase resistance mutations: retains activity
